# Published values pooled from the literature.
# Target: Cytoplasmic tyrosine-protein kinase BMX (BMX, Homo sapiens, UniProt P51813)
Structure (SMILES),observed,action,method,concentration,endpoint,value
Cn1c2c(Cl)c(Cl)ccc2c2cn[nH]c(=O)c21,thermal stability,,DSF,10 µM,ΔTm,0.4 °C
Cc1cc(NC(=O)c2cccc3cc(-c4cccc5[nH]nc(N)c45)ccc23)ccc1F,enzyme activity,inhibitor,,0.1 µM,activity vs control,108%
O=C(Nc1cccnn1)N1CCC(=Cc2cccc(Oc3ccc(C(F)(F)F)cn3)c2)CC1,cell-free assay,,competition with immobilised ligand,1 µM,remaining binding,71%
C=CC(=O)Nc1cc(Nc2nccc(Nc3cc(Cl)c(F)cc3C(C)(C)O)n2)c(OC)cc1N1CC[C@@H](N(C)C)C1,enzyme activity,inhibitor,,1 µM,inhibition,80%
CC/C(=N\NC(=O)NCc1cccc(O)c1)c1ccc(O)c(C)c1O,enzyme activity,inhibitor,,0.1 µM,inhibition,3%
CCOC(=O)c1cc2cc(-c3cc(C(=O)NCc4ccc(C(=O)O)cc4)nn3C)ccc2[nH]1,cell-free assay,,competition with immobilised ligand,0.1 µM,remaining binding,82%
C#Cc1cccc(Nc2ncnc3cc(OCCOC)c(OCCOC)cc23)c1,cell-free assay,,,0.5 µM,remaining signal,100%
Cc1nc(N2CC[C@@H](O)C2)ncc1-c1cc(C(F)(F)F)cc2[nH]ncc12,cell-free assay,,competition with immobilised ligand,1 µM,remaining binding,100%
COc1cc2nccc(Oc3ccc(NC(=O)c4c5n(n(-c6ccc(F)cc6)c4=O)CCCC5)cc3)c2cc1OC,enzyme activity,inhibitor,,0.1 µM,inhibition,22%
CC(=O)C1=C(C)N(c2cccc(C(F)(F)F)c2)C(=O)N[C@@H]1c1ccc(C#N)nc1,cell-free assay,,competition with immobilised ligand,1 µM,remaining binding,97.4%
Nc1[nH]nc2nnc(-c3c(-c4ccccc4)nn4ccccc34)cc12,enzyme activity,inhibitor,,0.5 µM,remaining activity,84.4%
CNC(=O)c1cc(Oc2ccc(NC(=O)Nc3ccc(Cl)c(C(F)(F)F)c3)cc2)ccn1,enzyme activity,inhibitor,,0.3 µM,inhibition,-3%
O=c1cc(-c2cccc3c2Sc2ccccc2S3)oc(N2CCOCC2)c1,enzyme activity,inhibitor,,0.5 µM,remaining activity,112%
Cn1c2c(c3ccc(Cl)c(Cl)c31)C(C#N)C1(CCCC1)NC2=O (stereo not drawn),thermal stability,,DSF,10 µM,ΔTm,0 °C
CNc1cc2c(Nc3cccc(Br)c3)ncnc2cn1,enzyme activity,inhibitor,,0.5 µM,remaining activity,93.9%
Cc1ccc(Nc2nccc(N(C)c3ccc4c(C)n(C)nc4c3)n2)cc1S(N)(=O)=O,enzyme activity,inhibitor,,0.3 µM,inhibition,8%
CC(=O)N1CCC(c2ccc(C(=O)NC(=N)N)cc2C(F)(F)F)CC1,cell-free assay,,competition with immobilised ligand,1 µM,remaining binding,100%
C[C@@H](N)[C@H]1CC[C@H](C(=O)Nc2ccncc2)CC1,enzyme activity,inhibitor,,0.5 µM,remaining activity,91.2%
Cn1c2c(c3ccc(Cl)c(Cl)c31)C(C#N)C1(CCNCC1)NC2=O (racemic),thermal stability,,DSF,10 µM,ΔTm,-0.3 °C
CN(C)C1CCN(CC#Cc2nn(C3CCCC3)c3nc(NCc4ccccc4)ncc23)C1 (stereo not drawn),enzyme activity,inhibitor,FRET,0.1 µM,inhibition,11%
Cn1cc(Cl)c2c(Oc3c(F)cc(Nc4cc(Cl)nc(N)n4)cc3F)ccnc21,cell-free assay,,competition with immobilised ligand,0.1 µM,remaining binding,97%
Cn1c2c(c3ccc(Cl)c(Cl)c31)C(C#N)C1(CCCCC1)NC2=O (racemic),thermal stability,,DSF,10 µM,ΔTm,0.1 °C
CCN(CC)CCNC(=O)c1c(C)[nH]c(/C=C2\C(=O)Nc3ccc(F)cc32)c1C,enzyme activity,inhibitor,,10 µM,inhibition,41%
O=C1c2ccccc2-c2n[nH]c3cccc1c23,enzyme activity,inhibitor,,0.5 µM,activity vs control,90.8%
Cc1ccc(NC(=O)c2ccc(C)c(C(F)(F)F)c2)cc1C#Cc1nn(C2CCC(O)CC2)c2ncnc(N)c12 (stereo not drawn),cell-free assay,,,10 µM,remaining signal,-1%
CNc1cccc2cc(C(=O)Nc3ccc(C(=O)O)cc3)c(=O)[nH]c12,enzyme activity,inhibitor,,10 µM,inhibition,9.1%
O=C1Nc2ccc(Cl)cc2C1=Cc1cc(Cl)c(O)c(Cl)c1,cell-free assay,,,0.5 µM,remaining signal,94.8%
Cn1cncc1C1=CN(c2ncnc3[nH]cnc23)CCS1,enzyme activity,inhibitor,radiometric,50 nM,inhibition,13.9%
O=C(NCc1ncc(C(F)(F)F)cc1Cl)c1ccc2c(c1)C1(CCS(=O)(=O)CC1)[C@H](C1CC1)N2S(=O)(=O)c1ccc(F)cc1,cell-free assay,,competition with immobilised ligand,1 µM,remaining binding,100%
Cn1c2c(c3ccc(Cl)c(Cl)c31)C(C#N)C1(CCOCC1)NC2=O (stereo not drawn),thermal stability,,DSF,10 µM,ΔTm,-0.3 °C
COc1cc2ncnc(Nc3ccc(Oc4ccccc4)c(C)c3C)c2cc1OC,enzyme activity,inhibitor,,1 µM,inhibition,1%
Nc1c(C(=O)NCc2ccc(C(=O)NCCCC3CCCCC3)cc2)cnn1-c1ccccc1,cell-free assay,,competition with immobilised ligand,0.1 µM,remaining binding,100%
FC(F)(F)c1ccc(/C=C/c2nc(COc3ccc(CCCCn4ccnn4)cc3)co2)cc1,enzyme activity,inhibitor,,0.5 µM,remaining activity,99%
